Active and inactive are the calls of the source. The calls are words filed in the database; no cut-off is given here.
How the values were obtained:
[1] = system: Lytechinus pictus; assay: (§1) Antagonistic activity at NAADP receptor in sea urchin egg homogenate assessed as inhibition of NAADP-mediated Ca2+ release using Fluo-3 staining based fluorimetric assay relative to control; assay type: functional, tissue-based
[2] = Displacement of [32P]NAADP from NAADP receptor in sea urchin egg homogenate preincubated 10 mins before [32P]NAADP addition; assay type: tissue-based, Lytechinus pictus
Procedure, shortened: (§2)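 Sea urchin egg homogenate in intracellular-like buffer. Compound in DMSO (final 1% v/v) pre-incubated 10 min at 25°C, then [32P]NAADP added to 0.3 nM. Incubated 30 min, then binding assessed by filtration; concentration range used for displacement curves.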

[3] = as §1; assay type: functional, tissue-based, Lytechinus pictus
[4] = system: Lytechinus pictus; assay: Inhibition of IP3-induced Ca2+ release in sea urchin Egg homogenate at 100 uM using Fluo-3 staining based fluorimetric assay relative to control; values are per cent of control
[5] = system: Lytechinus pictus; assay: Antagonistic activity at NAADP receptor in sea urchin egg homogenate assessed as inhibition of NAADP-mediated Ca2+ release at 100 uM using Fluo-3 staining based fluorimetric assay relative to control; values are per cent of control
[6] = species on record: Mus musculus; assay: Antagonistic activity at NAADP receptor in CD1 mouse pancreatic beta cells assessed as inhibition of NAADP-mediated Ca2+ increase at 125 uM by patch clamp method; assay type: functional
Procedure, shortened: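 Mouse pancreatic beta cells voltage-clamped with a patch pipette; NAADP delivered through the pipette (50 nM in text, 100 nM in legend). Compound pre-incubated in the bathing solution. Ca2+ increases read as Ca2+-dependent current traces, compared with and without compound in the bath.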

[7] = system: Lytechinus pictus; assay: Noncompetitive inhibition of NAADP receptor in sea urchin egg homogenate assessed as inhibition of NAADP induced Ca2+ release using Fluo-3 staining based fluorimetric assay; assay type: tissue-based
[8] = species on record: Mus musculus; assay: Inhibition of L-type calcium channel in CD1 mouse pancreatic islets at 100 uM in presence of glucose diazoxide and KCl
Procedure, shortened: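 Mouse islets in glucose (10 mM) and diazoxide (100 μM), depolarized with KCl (45 mM) with or without compound (100 μM). Ca2+ transient monitored with fura-PE3.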

[9] = system: Pancreatic islet; assay: Inhibition of glucose induced mitochondrial metabolism in CD1 mouse pancreatic islets assessed as NADH and NADPH levels by fluorescence method; assay type: functional, cell-based
Procedure, shortened: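 Mouse islets pre-incubated 60 min at 37°C in 3 mM glucose. NAD(P)H fluorescence (360 nm excitation, >470 nm emission) expressed as percent of basal values within the same islet.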

[10] = system: Pancreatic islet; assay: (§3) Inhibition of glucose-induced Ca2+ increase in CD1 mouse pancreatic islets preincubated for 30 mins before glucose challenge; assay type: functional, cell-based
Procedure, shortened: (§4)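 Acutely isolated mouse islets loaded with fura-PE3 AM and held in 3 mM glucose. Compound pre-incubated 30 min, then 15 mM glucose added. First peak, oscillation amplitude and plateau measured; concentration-inhibition curve gives IC50.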

[11] = as §3; assay type: functional, cell-based; details: CD1, Pancreatic islet; procedure, shortened: as §4
[12] = Displacement of [32P]NAADP from Egg-binding protein in sea urchin egg homogenate at 6 uM after 10 mins; assay type: tissue-based, Lytechinus pictus; procedure, shortened: as §2
[13] = species on record: Mus musculus; assay: Binding affinity to NAADP receptor in CD1 mouse pancreatic beta cells assessed as fluorescent labeling of receptor at 60 nM after 30 mins in presence of V-type proton pump inhibitor bafilomycin A1 by confocal microscopy
Procedure, shortened: (§5)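 Mouse pancreatic beta cells imaged by confocal microscopy, compound excited at 355 nm with emission 415±30 nm. LysoTracker Red (50 nM, 20-40 min; excitation 568 nm, emission >590 nm) used as comparison. Pretreatment with bafilomycin A1 (3 μM, 15 min) or NAADP-acetoxymethyl ester (60 nM, 30 min).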

[14] = system: Lytechinus pictus; assay: Inhibition of cyclic ADP-ribose-induced Ca2+ release in sea urchin Egg homogenate at 100 uM using Fluo-3 staining based fluorimetric assay relative to control; values are per cent of control
[15] = system: Lytechinus pictus; assay: Antagonistic activity at NAADP receptor in intact sea urchin eggs assessed as Inhibition of NAADP mediated Ca2+ increase at 100 uM using Oregon Green 488-BAPTA Dextran staining based by laser scanning confocal microscopy; assay type: functional
Procedure, shortened: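 Intact Lytechinus pictus eggs on polylysine-coated coverslips in artificial seawater containing compound. Eggs microinjected with Oregon Green 488 BAPTA Dextran (10 μM). NAADP (100 μM in pipette) pressure-microinjected to 1% egg volume, delivering ~1 μM. Imaged by laser-scanning confocal microscopy, 488 nm excitation, emission 530±15 nm band-pass or 510 nm long-pass.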

[16] = system: Lytechinus pictus; assay: Displacement of [32P]NAADP from NAADP receptor in sea urchin egg homogenate after 5 days; assay type: tissue-based
Procedure, shortened: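 Homogenate pre-incubated 10 min with compound (10 μM) or NAADP (10 nM), then [32P]NAADP added. Samples filtered at time points up to 5 days; dissociation read as recovery of [32P]NAADP binding (100% ≈ 1,500 cpm).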

[17] = species on record: Mus musculus; assay: Binding affinity to NAADP receptor in CD1 mouse pancreatic beta cells assessed as fluorescent labeling of receptor at 60 nM after 30 mins by confocal microscopy; procedure, shortened: as §5

Compound | inhibition [1] | also measured
CCN1C(=O)c2ccccc2[C@H]1Nc1ccc(C(=O)N2CCN(C/C=C/c3ccccc3)CC2)cc1 | inactive | –
CN1C(=O)/C(=C/c2ccccc2F)Sc2ccc(C(=O)N3CCN(Cc4ccc5c(c4)OCO5)CC3)cc21 | inactive | –
Cc1ccc(-c2cc(C(=O)NCC(C)(C)CNC(=O)c3cc(-c4ccc(C)o4)nc4ccccc34)c3ccccc3n2)o1 | inactive | –
COc1ccc([C@H]2N[C@H](C(=O)O)Cc3c2[nH]c2ccccc32)cc1CN1CCN(c2ccccc2F)CC1 | – | IC50 [2]: 0.4 nM; IC50 [3]: 6 nM
Cc1ccc(-n2c(SCC(=O)N/N=C\c3cccc(Oc4ccccc4)c3)nnc2-c2ccc(Cl)cc2)cc1 | inactive | –
CCn1c2ccccc2c2cc(NC(=O)CN3CCN(S(=O)(=O)c4cc(Cl)ccc4Cl)CC3)ccc21 | inactive | –
CN1C(=O)/C(=C/c2ccccc2Cl)Sc2ccc(C(=O)N3CCN(Cc4ccc5c(c4)OCO5)CC3)cc21 | inactive | –
COc1cc2c(cc1OC)-c1cc(NCCN3CCN(C(=O)c4ccc(F)cc4)CC3)nc(=O)n1CC2 | inactive | –
COc1ccc(C2N[C@H](C(=O)O)Cc3c2[nH]c2ccccc32)cc1CN1CCN(c2ccccc2F)CC1 (some centres not stated) | – | level, % of control [4]: 87%; residual activity [5]: 5.4%; inhibition [6]: Active; inhibition [7]: Active; inhibition [8]: inactive; inhibition [9]: inactive; inhibition [10]: Dose-dependent effect; IC50 [11]: 3000 nM; Ki [12]: 6000 nM; Activity [13]: Active; level, % of control [14]: 101%; inhibition [15]: Active; inhibition [16]: Active; IC50 [3]: 2000 nM; Activity [17]: Active
O=C(COC(=O)c1cccc(Oc2ccccc2)c1)COC(=O)c1cccc(Oc2ccccc2)c1 | inactive | –
COc1ccc2[nH]c(C(=O)O)c(CCNC(=O)CO/N=C3/C=C[C@@]4(C)C(=C3)CC[C@@H]3[C@H]4CC[C@]4(C)[C@H]3CC[C@]4(C)O)c2c1 | Toxic | –
COc1ccc(C(=O)OCC(=O)c2ccc3c(c2)-c2ccccc2C3)cc1S(=O)(=O)N1CCCc2ccccc21 | Active | –
COc1ccccc1N(C)S(=O)(=O)c1ccc(C(=O)Nc2ccc(N(c3ccccc3)C(C)C)cc2)cc1 | Active | –
CS(=O)(=O)N(Cc1ccccc1)c1ccc(C(=O)N/N=C/c2cccc(Oc3ccccc3)c2)cc1 | inactive | –
C=C1NN(c2nc(-c3cccc([N+](=O)[O-])c3)cs2)C(=O)/C1=N/Nc1ccc(Cl)cc1C(=O)c1ccccc1 | Insoluble | –
C[C@@H]1CCc2c(sc(NC(=O)CN3CCN(S(=O)(=O)c4ccc5c(c4)OCCO5)CC3)c2C#N)C1 | inactive | –
CC(C)N(CCCNC(=O)c1ccc2c(c1)N(Cc1c(F)cccc1Cl)C(=O)CS2)Cc1ccccc1 | Active | –
COc1ccc([C@@H]2N[C@H](C(=O)O)Cc3c2[nH]c2ccccc32)cc1CN1CCN(c2ccccc2F)CC1 | – | IC50 [2]: 15000 nM; IC50 [3]: 800 nM
NC(=O)c1c(NC(=O)CN2CCN(S(=O)(=O)c3ccc4c(c3)OCCO4)CC2)sc2c1CCCC2 | inactive | –
CCn1c2ccccc2c2cc(NC(=O)CN3CCN(S(=O)(=O)c4ccc(OC)cc4)CC3)ccc21 | inactive | –
CCN(CC)CCOC(=O)c1ccc(NC(=O)c2cc(-c3cccc4ccccc34)nc3ccccc23)cc1 | inactive | –
COc1ccc(S(=O)(=O)N2CCN([C@H](C)C(=O)Nc3ccccc3-c3ccccc3)CC2)cc1 | inactive | –
FC(F)(F)c1cccc(N2CCN(Cn3nc(COc4ccccc4)n(-c4ccccc4)c3=S)CC2)c1 | Toxic | –
CC(C)(c1ccccc1)c1ccc(OC[C@@H](O)CN[C@H](Cc2ccccc2)c2nc(-c3ccccc3)no2)cc1 | inactive | –
O=C(COc1ccccc1-c1ccccc1)N1CCN(S(=O)(=O)c2ccc3c(c2)OCCO3)CC1 | inactive | –
CCC(=O)N1N=C(c2ccc(C3=NN(C(=O)CC)[C@H](c4cccc(OC)c4OC)C3)cc2)C[C@H]1c1cccc(OC)c1OC | Insoluble | –

Source: ChEMBL document CHEMBL1221223, “Identification of a chemical probe for NAADP by virtual screening” (Nat Chem Biol, 2009)
